Experimental findings from ChEMBL document CHEMBL1139823, “Rational design of conformationally restricted quinazolinone inhibitors of poly(ADP-ribose)polymerase” (Bioorg Med Chem Lett, 2007) are described below.

In data set [1] the target is Poly [ADP-ribose] polymerase 1 (Homo sapiens, UniProt P09874). Description: Inhibition of human PARP1.
The nature of data set [2]: Drug level in mouse brain at 32 mg/kg, po after 2.0 hrs. The format is ADME, organism-based. The arrangement: dose 32 mg/kg, route oral. Conditions: read-out: Drug uptake. In a few lines: (§1)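 Mice dosed orally at 32 mg/kg (n = 2). Compound levels in brain (µg/g tissue) and plasma (µg/mL) measured by ex vivo assay at 0.5 and 2.0 h after dosing.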
A short description of data set [3]: Drug level in mouse plasma at 32 mg/kg, po after 2.0 hrs. It counts as ADME, organism-based. Also noted: dose 32 mg/kg, route oral. The essentials: as §1
Data set [4] in a line: Drug level in mouse plasma at 32 mg/kg, po after 0.5 hr. The arrangement: dose 32 mg/kg, route oral. The format is ADME, organism-based. The essentials:
as §1

Data set [5] in a line: Drug level in mouse brain at 32 mg/kg, po after 0.5 hr. It counts as ADME, organism-based. The arrangement: dose 32 mg/kg, route oral. As to conditions: read-out: Drug uptake. The essentials: as §1
The nature of data set [6]: Metabolic stability assessed as Intrinsic clearance in mouse liver microsomes after 60 mins. In general terms: Microsomes from liver hold many membrane-bound enzymes, among them those of drug oxidation.
A short description of data set [7]: Metabolic stability assessed as Intrinsic clearance in human liver microsomes after 60 mins.

Chain of Poly [ADP-ribose] polymerase 1 (P09874 whole entry): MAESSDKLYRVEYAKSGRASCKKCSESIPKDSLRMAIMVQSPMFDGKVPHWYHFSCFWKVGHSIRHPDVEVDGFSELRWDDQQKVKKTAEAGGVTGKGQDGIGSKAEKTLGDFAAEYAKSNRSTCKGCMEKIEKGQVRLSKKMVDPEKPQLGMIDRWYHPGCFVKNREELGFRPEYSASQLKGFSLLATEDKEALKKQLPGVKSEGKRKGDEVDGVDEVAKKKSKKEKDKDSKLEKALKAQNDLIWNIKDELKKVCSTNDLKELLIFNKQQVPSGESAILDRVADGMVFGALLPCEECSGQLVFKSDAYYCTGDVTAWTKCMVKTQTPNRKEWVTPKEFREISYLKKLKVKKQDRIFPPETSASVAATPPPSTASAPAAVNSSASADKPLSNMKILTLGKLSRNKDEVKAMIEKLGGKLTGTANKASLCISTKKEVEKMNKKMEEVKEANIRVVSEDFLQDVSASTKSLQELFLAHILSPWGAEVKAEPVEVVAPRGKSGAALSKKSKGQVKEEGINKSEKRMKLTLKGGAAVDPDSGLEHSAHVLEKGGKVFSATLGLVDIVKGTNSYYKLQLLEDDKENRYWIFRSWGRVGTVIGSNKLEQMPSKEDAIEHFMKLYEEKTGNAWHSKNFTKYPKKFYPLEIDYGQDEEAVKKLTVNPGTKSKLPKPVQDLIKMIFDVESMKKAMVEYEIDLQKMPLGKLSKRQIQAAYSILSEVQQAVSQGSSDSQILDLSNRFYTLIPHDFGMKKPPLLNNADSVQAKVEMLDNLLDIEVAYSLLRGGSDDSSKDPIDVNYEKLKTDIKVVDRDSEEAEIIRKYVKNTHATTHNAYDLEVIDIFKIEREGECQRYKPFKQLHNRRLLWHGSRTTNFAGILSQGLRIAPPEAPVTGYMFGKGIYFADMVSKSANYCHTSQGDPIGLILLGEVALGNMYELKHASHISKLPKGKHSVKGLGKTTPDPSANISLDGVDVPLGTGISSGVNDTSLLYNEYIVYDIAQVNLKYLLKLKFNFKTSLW

As usually defined, the IC50 is the concentration at which inhibition is half-maximal. Lower therefore signals greater potency. For `O=c1[nH]c(CCCN2CC=C(c3ccc(Cl)cc3)CC2)nc2ccccc12`, the IC50 in data set [1] stood at 8.9 nM.
Turning to `Cc1cccc2c(=O)[nH]c(CCCN3CC=C(c4ccc(F)cc4)CC3)nc12`, in data set [1], the IC50 is 8 nM.
`O=c1[nH]c(C2CCC(N3CCC(c4ccccc4)CC3)C2)nc2ccccc12` (stereo in doubt; cis) yielded an IC50 in data set [1] of 435 nM.
In turn, `O=c1[nH]c([C@H]2CC[C@H](N3CC=C(c4ccccc4)CC3)CC2)nc2ccccc12` returned an IC50 in data set [1] of 8400 nM.
The same measure, in the same setting: as for `Cc1cccc2c(=O)[nH]c(C3=CC(N4CCC(c5ccc(F)cc5)CC4)CC3)nc12` (configuration not stated), the figure is 30 nM.
As for `O=c1[nH]c(C2=CC(N3CCN(c4ccc(Cl)cc4)CC3)CC2)nc2ccccc12` (configuration not stated), the concentration at 2 h in data set [2] was 2200 ng/g; in data set [3], > 20400 ng/mL. In data set [1], this compound returned an IC50 of 25 nM. Moreover, the figures for the concentration at 0.5 h in data set [4] and in data set [5] were > 20100 ng/mL and 1300 ng/g, respectively.
For orientation: CLint scaled means a measure of how fast metabolising enzymes remove a compound, apart from limits set by blood flow. As to `O=c1[nH]c(CCCN2CC=C(c3ccc(F)cc3)CC2)nc2c(Cl)cccc12`, the concentration at 2 h in data set [2] came out at 2800 ng/g; in data set [3] it was 1200 ng/mL. Besides, in data set [6], the CLint scaled at 1 h stood at 3910 mL/min/kg. In addition, the concentration at 0.5 h amounted to 1900 ng/mL in data set [4] and 8400 ng/g in data set [5].
`O=c1[nH]c(CCCN2CCC(c3ccccc3)CC2)nc2c(Cl)cccc12`: the concentration at 2 h in data set [2] is 3900 ng/g; in data set [3], 9400 ng/mL. This compound gave an IC50 in data set [1] of 103 nM. For the same compound, the values for the concentration at 0.5 h in data set [4] and in data set [5] were 12500 ng/mL and 11600 ng/g, respectively.
For the compound `O=c1[nH]c(C2=CC(N3CCN(c4ccc(F)cc4)CC3)CC2)nc2c(Cl)cccc12` (configuration not stated), half-maximal inhibition in data set [1] (IC50) required 25 nM.
For `Cc1cccc2c(=O)[nH]c(C3=CC(N4CCN(c5ccc(Cl)cc5)CC4)CC3)nc12` (configuration not stated), the IC50 in data set [1] came out at 12 nM.
In the case of `O=c1[nH]c(N2CCC(N3CC=C(c4ccccc4)CC3)C2)nc2ccccc12` (configuration not stated), the IC50 in data set [1] came out at 300 nM.
In data set [1], `Cc1cccc2c(=O)[nH]c(CCCN3CC=C(c4ccc(Cl)cc4)CC3)nc12` registered an IC50 of 16 nM.
Still for that read-out and setting: as for `Cc1cccc2c(=O)[nH]c(C3=CC(N4CC=C(c5ccc(F)cc5)CC4)CC3)nc12` (configuration not stated), the figure is 25 nM.
Consider `O=c1[nH]c(C2=C[C@@H](N3CCC(c4ccc(F)cc4)CC3)CC2)nc2c(Cl)cccc12`, for which the concentration at 2 h in data set [2] is 12500 ng/g; in data set [3], 11300 ng/mL. Moreover, the CLint scaled at 1 h worked out at 17 mL/min/kg in data set [7] and 686 mL/min/kg in data set [6]. In data set [1], this compound registered an IC50 of 35 nM. Also, the concentration at 0.5 h in data set [4] was 13600 ng/mL; in data set [5], 6700 ng/g.
`O=c1[nH]c(C2=C[C@H](N3CC=C(c4ccccc4)CC3)CC2)nc2c(Cl)cccc12` came in with an IC50 in data set [1] of 286 nM.
Consider `O=c1[nH]c(C2CCC(N3CCC(c4ccccc4)CC3)C2)nc2ccccc12` (stereo in doubt; trans), for which 555 nM corresponded to half-maximal inhibition in data set [1] (IC50).
Consider `O=c1[nH]c(C2=C[C@@H](N3CC=C(c4ccccc4)CC3)CC2)nc2c(Cl)cccc12`, for which the concentration at 2 h was determined as 3000 ng/g in data set [2] and 18100 ng/mL in data set [3]. Besides, the IC50 in data set [1] was 15 nM. For the same compound, the concentration at 0.5 h in data set [4] was 17100 ng/mL; in data set [5], 2000 ng/g.
The compound `O=c1[nH]c([C@H]2CC[C@@H](N3CC=C(c4ccccc4)CC3)CC2)nc2ccccc12` displayed an IC50 in data set [1] of 1600 nM.
For `Cc1cccc2c(=O)[nH]c(C3=CC(N4CCC(c5ccc(Cl)cc5)CC4)CC3)nc12` (configuration not stated), in data set [1], the IC50 was 46 nM.
On the same count and under the same terms, as for `O=c1[nH]c(C2=C[C@H](N3CCC(c4ccc(F)cc4)CC3)CC2)nc2c(Cl)cccc12`, the figure is 257 nM; as for `O=c1[nH]c(C2=CC(N3CC=C(c4ccc(F)cc4)CC3)CC2)nc2ccccc12` (configuration not stated), 18 nM; as for `O=c1[nH]c(C2CCCC(N3CC=C(c4ccccc4)CC3)C2)nc2ccccc12` (racemic), 1800 nM.
Turning to `O=c1[nH]c(C2=C[C@@H](N3CCC(c4ccccc4)CC3)CC2)nc2c(Cl)cccc12`, the concentration at 2 h in data set [2] was determined as 18100 ng/g; in data set [3], 4400 ng/mL. The CLint scaled at 1 h in data set [7] came to 22 mL/min/kg; in data set [6], 1160 mL/min/kg. The same compound registered an IC50 in data set [1] of 8.7 nM. For the same compound, the concentration at 0.5 h in data set [4] turned out to be 8700 ng/mL; in data set [5], 19800 ng/g.
In turn, `O=c1[nH]c(CCCN2CC=C(c3ccc(F)cc3)CC2)nc2ccccc12` yielded an IC50 in data set [1] of 16 nM.
Still for that read-out and setting: as for `O=c1[nH]c(CCCN2CCC(c3ccc(F)cc3)CC2)nc2c(Cl)cccc12`, the figure is 47 nM.
Turning to `O=c1[nH]c(CCCN2CC=C(c3ccccc3)CC2)nc2c(Cl)cccc12`, the concentration at 2 h in data set [2] turned out to be 8400 ng/g; in data set [3], 1200 ng/mL. The concentration at 0.5 h in data set [4] was 1300 ng/mL; in data set [5], 8000 ng/g.
In data set [1], `O=c1[nH]c(C2=CC(N3CC=C(c4ccccc4)CC3)CCC2)nc2ccccc12` (configuration not stated) returned an IC50 of 160 nM.
`O=c1[nH]c(N2CC(N3CC=C(c4ccccc4)CC3)C2)nc2ccccc12` yielded an IC50 in data set [1] of 504 nM.
As to `O=c1[nH]c(C2=CC(N3CC=C(c4ccccc4)CC3)CC2)nc2ccccc12` (racemic), half-maximal inhibition in data set [1] (IC50) was put at 16 nM.
For the compound `O=c1[nH]c(C2=CC(N3CC=C(c4ccc(F)cc4)CC3)CC2)nc2c(Cl)cccc12` (configuration not stated), the concentration at 2 h was determined as 900 ng/g in data set [2] and 17700 ng/mL in data set [3]. The CLint scaled at 1 h was found to be 54 mL/min/kg in data set [7] and 1330 mL/min/kg in data set [6]. The same compound yielded an IC50 in data set [1] of 36 nM. Moreover, the concentration at 0.5 h came out at 15200 ng/mL in data set [4] and 400 ng/g in data set [5].
